In brackets after ≈: the same amount, converted by molar mass.

The source of these data is ChEMBL document CHEMBL1122499, “Structural requirements of olefinic 5-substituted deoxyuridines for antiherpes activity” (1983).

The first assay concerns Human alphaherpesvirus 1. As to the kind of experiment: Antiviral activity against herpes simplex virus type 1 (HSV-1) determined in baby hamster kidney cells. Format: functional.
Conditions: not given
In outline:
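Microplaque reduction with HSV-1 strain S3. Serial 0.5 log virus dilutions were inoculated onto baby hamster kidney cell monolayers in microtiter plates for infectivity end-point titration. Compound was present in the overlay (Dulbecco-modified Eagle MEM, 10% donor calf serum, 0.5% carboxymethylcellulose). MIC was the lowest concentration that cut the virus infectivity end point by at least 1 log versus the untreated control.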
`O=c1[nH]c(=O)n([C@H]2C[C@H](O)[C@@H](CO)O2)cc1/C=C/Br` (stereo in doubt; 4) [BRIVUDINE] registered an MIC of 0.1 µg/mL (≈ 0.3 µM). Same read-out and setting: the same measure for `O=c1[nH]c(=O)n([C@H]2C[C@H](O)[C@@H](CO)O2)cc1/C=C/Br` (stereo in doubt; 2) [BRIVUDINE]: 0.005 µg/mL (≈ 0.015 µM).

Still in this assay, the particulars now being: Human alphaherpesvirus 1; read-out: MIC.
With `C/C=C/c1cn([C@H]2C[C@H](O)[C@@H](CO)O2)c(=O)[nH]c1=S`, the MIC stood at 100 µg/mL (≈ 352 µM). Same read-out and setting: the result for `C/C=C\c1cn([C@H]2C[C@H](O)[C@@H](CO)O2)c(=O)[nH]c1=O` reads 100 µg/mL (≈ 373 µM); that for `CC#Cc1cn([C@H]2C[C@H](O)[C@@H](CO)O2)c(=O)[nH]c1=O`, 1 µg/mL (≈ 3.76 µM). Still for that read-out and setting: the same measure for `C/C=C/c1cn([C@H]2C[C@H](O)[C@@H](CO)O2)c(=O)nc1N`: 50 µg/mL (≈ 187 µM).

As for `C=CCc1cn([C@H]2C[C@H](O)[C@@H](CO)O2)c(=O)[nH]c1=O`, the MIC amounted to 100 µg/mL (≈ 373 µM). On the same count and under the same terms, the result for `C=C(Cl)Cc1cn([C@H]2C[C@H](O)[C@@H](CO)O2)c(=O)[nH]c1=O` reads 50 µg/mL (≈ 165 µM); that for `C/C(Br)=C/c1cn([C@H]2C[C@H](O)[C@@H](CO)O2)c(=O)[nH]c1=O.C/C(Br)=C\c1cn([C@H]2C[C@H](O)[C@@H](CO)O2)c(=O)[nH]c1=O`, 1 µg/mL. On the same count and under the same terms, the result for `C/C=C\c1cn([C@H]2C[C@H](O)[C@@H](CO)O2)c(=O)nc1N` reads greater than 100 µg/mL. In the case of `CC(C)=Cc1cn([C@H]2C[C@H](O)[C@@H](CO)O2)c(=O)[nH]c1=O`, the MIC was greater than 50 µg/mL. Same read-out and setting: the same measure for `CCC/C=C/c1cn([C@H]2C[C@H](O)[C@@H](CO)O2)c(=O)[nH]c1=O`: greater than 100 µg/mL; for `COC(=O)/C=C/c1cn([C@H]2C[C@H](O)[C@@H](CO)O2)c(=O)[nH]c1=O`: 10 µg/mL (≈ 32 µM).

In the case of `C/C(=C\Br)c1cn([C@H]2C[C@H](O)[C@@H](CO)O2)c(=O)[nH]c1=O`, the MIC was 0.1 µg/mL (≈ 0.288 µM). Still for that read-out and setting: the same measure for `CC(C)(C)/C=C/c1cn([C@H]2C[C@H](O)[C@@H](CO)O2)c(=O)[nH]c1=O`: greater than 10 µg/mL; for `C/C(=C\Cl)c1cn([C@H]2C[C@H](O)[C@@H](CO)O2)c(=O)[nH]c1=O`: greater than 100 µg/mL; for `C/C=C/c1cn([C@H]2C[C@H](O)[C@@H](CO)O2)c(=O)[nH]c1=O`: 0.5 µg/mL (≈ 1.86 µM).

As to `COC(=O)/C=C(\C)c1cn([C@H]2C[C@H](O)[C@@H](CO)O2)c(=O)[nH]c1=O`, the MIC was greater than 100 µg/mL. As to `CCCCc1cn([C@H]2C[C@H](O)[C@@H](CO)O2)c(=O)[nH]c1=O`, the MIC was 10 µg/mL (≈ 35.2 µM). For the molecule `C/C=C(/C)c1cn([C@H]2C[C@H](O)[C@@H](CO)O2)c(=O)[nH]c1=O`, the MIC was greater than 100 µg/mL. Still for that read-out and setting: the same measure for `C/C=C(\C)c1cn([C@H]2C[C@H](O)[C@@H](CO)O2)c(=O)[nH]c1=O`: 50 µg/mL (≈ 177 µM); for `CCCC/C=C/c1cn([C@H]2C[C@H](O)[C@@H](CO)O2)c(=O)[nH]c1=O`: greater than 100 µg/mL; for `CCC#Cc1cn([C@H]2C[C@H](O)[C@@H](CO)O2)c(=O)[nH]c1=O`: 10 µg/mL (≈ 35.7 µM).

Consider `C/C=C/Cc1cn([C@H]2C[C@H](O)[C@@H](CO)O2)c(=O)[nH]c1=O.C/C=C\Cc1cn([C@H]2C[C@H](O)[C@@H](CO)O2)c(=O)[nH]c1=O`, for which the MIC was determined as 10 µg/mL. As for `COC(=O)/C(C)=C/c1cn([C@H]2C[C@H](O)[C@@H](CO)O2)c(=O)[nH]c1=O`, the MIC is greater than 100 µg/mL. The same measure, in the same setting: the result for `CC/C=C/c1cn([C@H]2C[C@H](O)[C@@H](CO)O2)c(=O)[nH]c1=O` reads 0.5 µg/mL (≈ 1.77 µM); that for `CS/C=C/c1cn([C@H]2C[C@H](O)[C@@H](CO)O2)c(=O)[nH]c1=O`, 0.5 µg/mL (≈ 1.66 µM); that for `COC(=O)/C=C/C=C/c1cn([C@H]2C[C@H](O)[C@@H](CO)O2)c(=O)[nH]c1=O`, greater than 100 µg/mL.

`O=c1[nH]c(=O)n([C@H]2C[C@H](O)[C@@H](CO)O2)cc1C=C(Br)Br`: the MIC turned out to be 0.1 µg/mL (≈ 0.243 µM).

Take `N#C/C=C/c1cn([C@H]2C[C@H](O)[C@@H](CO)O2)c(=O)[nH]c1=O`: the MIC is greater than 25 µg/mL.
